Hits are enriched below; roughly 1.5% of the tested compounds scored in any of these assays.
SENP1 FRET inh – blocks the human SENP1 SUMO protease catalytic domain; 360,000 compounds, 0.21% hits; recombinant SENP1 catalytic domain, CyPet-SUMO1-YPet FRET cleavage; Q9P0U3; inhibition, % at 10 µM;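 active = inhibition at least 30% at 10 µM, raw YFP signal under a set limit, fluorescence ratio 0.5 to 1.5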;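 also: 0% = enzyme with DMSO and 100% = no enzyme wells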
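Controls: no-enzyme wells low, DMSO-plus-enzyme wells high control. Test system: human recombinant His6-tagged SENP1 catalytic domain enzyme. Reagent: SFCypet-SUMO1-SFYpet FRET protein substrate, 25 nM final. Doses: one dose per compound, 10 µM, 0.5% DMSO. Detection: FRET, CFP and YFP emission. Timing: 50 min reaction at room temperature.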
Myeloid diff MLP – myeloid differentiation induction; 360,000 compounds, 1% hits; AID 624256; ER-HoxA9 myeloid progenitors, lysozyme-GFP differentiation, flow cytometry; calls only at 10 µM;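 active = normalized GFP-positive differentiation at or above the plate's own cutoff, the solvent-only control mean plus 3 SD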;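 also: cells exposed to compound for four days before flow analysis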
VLA-4 inh – inhibition in a human VLA-4 binding assay; P13612; VLA-4 expressing cells, ligand binding flow cytometry; inhibition, % (about 7 µM as worked out from the volumes in the protocol); 330,000 compounds, 0.2% hits; AID 2557; in the data active = inhibition above about 50%
Platelet DG rel – modulates dense granule release in human platelets. 300,000 compounds, 0.22% hits. inhibition, %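 (compounds screened at 7.5 µM in platelet-rich plasma)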. human platelet-rich plasma, SFLLRN dense granule ATP release, luminescence;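 active = mean replicate score, as percent of positive control, at or above 50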
Myeloid diff CP1 – compounds promoting myeloid differentiation. shares compounds with Myeloid diff MLP. ER-HoxA9 myeloid progenitors, GFP/Mac1 double-positive flow. calls only. 2,300 compounds, 2% hits;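 active = share of green or green-and-red cells above 9 and 9% in run 1 or 4 and 3% in run 2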
GFP autofluor – flagged as fluorescent in myeloid differentiation counter-screen; shares compounds with Myeloid diff MLP; ER-HoxA9 myeloid progenitors, no estrogen, GFP autofluorescence flow cytometry; vehicle wells 0%, positive control 100%; fluorescence response, % (concentration not given with the values); 2,300 compounds, 7.4% hits; AID 651707;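 active = over 5% cells positive for green fluorescent reporter, or over 2% positive for both it and APC stain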;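 also: range taken on the double positive population between DMSO and positive control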
* = called active by the depositor; i = inactive; / = no result given; + = active, no number.

SMILES	SENP1 FRET inh	Myeloid diff MLP	VLA-4 inh	Platelet DG rel	Myeloid diff CP1	GFP autofluor
CCOc1ccc(S(=O)(=O)N2CCC(C(=O)N3CCc4ccccc4C3)CC2)cc1	2	i	-1	-1	/	/
Cc1cccc(Nc2ncccc2C(=O)NCc2cccs2)c1C	0	i	2	9	i	0
Oc1[nH]c2ccccc2c1C=Nc1ccccc1	-3	i	6	18	i	0
Cc1cc(NC(=O)CN2C(=O)NC(C)(c3ccc(Cl)cc3Cl)C2=O)no1 (stereo not given)	2	i	4	/	/	/
O=S(=O)(NCc1ccncc1)c1ccc(F)c(F)c1	-1	i	/	/	i	0
COC(=O)c1cccc(C#CC(NP(=O)(c2ccccc2)c2ccccc2)c2ccccc2)c1 (stereo not given)	-1	i	1	-5	i	0
C#CC[N+](C)(C)CCCCCCCC	0	i	5	-1	i	0
Nc1nc(SCc2ccccc2)c2ncn(C3CCCO3)c2n1 (stereo not given)	2	i	/	/	i	0
Cc1ccc(C(C(=O)NC2CCCCC2)N(C(=O)Cc2c[nH]c3ccccc23)c2ccccc2)o1 (stereo not given)	-2	+	12	-4	i	0
O=C(NCCN1CCOCC1)c1cccc2c1C(=O)c1ccc(N3CCCC3)cc1S2(=O)=O	22	i	-69	/	/	/
CCC(c1nnc(SCC(=O)NC23CC4CC(CC(C4)C2)C3)o1)N(C)C (stereo not given)	1	+	9	/	i	0
O=C(NNC1=C(C(=O)C(F)(F)F)CCC1)c1ccccc1O	-7	i	15	-24	/	/
C[C@@H]1CN([C@@H](C)CO)C(=O)CCCn2nncc2CO[C@@H]1CN(C)C(=O)Nc1cccc(Oc2ccccn2)c1	1	i	/	/	i	0
O=c1cc(-c2ccccc2Cl)oc2cccc(O)c12	3	i	15	-2	/	/
CC(C)Oc1ccc(C(=O)Nc2ccc(NC(=O)c3ccco3)c(Cl)c2)cc1	1	i	-1	-1	/	/
Cc1ccc(S(=O)(=O)Nc2cccc(-c3cn4ccsc4n3)c2)cc1	0	i	-1	-4	i	1
N#Cc1ccc(-c2csc(NC(=O)/C=C/c3cccs3)n2)cc1	0	+	30	0	i	0
CC(C)(C)OC(=O)N1CC2(CCCCC2)CC1Cc1ccc(C(F)(F)F)cc1 (stereo not given)	3	i	/	/	i	0
Cc1ccc(NC(=O)c2cc(N3C(=O)CCC3=O)ccc2N2CCOCC2)cc1	0	i	9	-31	/	/
COc1cc(CSc2nnnn2-c2ccc(C)cc2)cc(OC)c1OC	2	i	-2	1	i	0
COc1cc2c(Cc3ccccc3)cncc2cc1O	1	i	/	/	/	/
c1ccc(CCc2nn3c(Cn4nnc5ccccc54)nnc3s2)cc1	-2	i	24	2	/	/
C[C@]1(C(=O)NCCCNc2ncc(C(F)(F)F)cc2Cl)C=C[C@@H](Cc2ccccc2)N1C(=O)c1ccccc1	3	i	/	3	i	0
COc1ccc(/C=C2\SC(=S)N(CCC(=O)NC3CCCC3)C2=O)cc1OC	-16	i	25	11	i	0
CCOC(=O)CC1(CC)Oc2ccccc2N1S(=O)(=O)c1ccc(C)cc1 (stereo not given)	2	i	/	/	/	/
SMILES	SENP1 FRET inh	Myeloid diff MLP	VLA-4 inh	Platelet DG rel	Myeloid diff CP1	GFP autofluor
O=C(O)C(c1ccccc1)N1C(=O)/C(=C\c2ccc(-c3ccc(Br)cc3)o2)SC1=S (stereo not given)	-23	+	/	4	i	26*
Cc1[nH]n(-c2ccccc2)c(=O)c1C(=O)c1cccc(F)c1	4	i	-1	14	i	0
O=C(NC1CCCC1)C(c1ccncc1)N(C(=O)c1csnn1)c1ccccc1F (stereo not given)	-4	i	0	12	/	/
COc1ccc(C(O)(C(C)C)C(CN2CCOCC2)c2ccc(Cl)cc2)cc1 (stereo not given)	0	i	-20	-2	/	/
O=C(/C=C\c1ccco1)NC(=S)Nc1ccccc1O	7	i	0	-1	i	0
N#CCC(=O)Nc1ccc(C(=O)OC(C(=O)Nc2cc(C(F)(F)F)ccc2Cl)c2ccccc2)cc1 (stereo not given)	-24	+	3	11	i	1
CCN(CC)CCNc1nc2nonc2nc1NCCN(CC)CC	-1	i	0	4	/	/
C=CCNc1nc2c(c(=O)n(C)c(=O)n2C)n1Cc1ccc(F)cc1	1	i	17	-5	i	1
O=C(O)CCC(C(=O)O)n1c(O)c(C2=c3ccccc3=NC2=O)sc1=S (stereo not given)	0	i	1	5	/	/
Cc1nn(C)cc1C(=O)Nc1ccc2c(c1)OCCO2	0	i	-1	-5	/	/
CN(C)CCN(Cc1cc2cc3c(cc2nc1Cl)OCO3)C(=O)c1ccco1	-1	/	-5	-3	/	/
CCOC(=O)c1c(NC(=O)CN(C)C)sc(C(=O)N(CC)CC)c1C	-1	i	3	1	/	/
COc1ccc(S(=O)(=O)N(C)CC(=O)Nc2ccc(F)cc2)cc1	2	i	-7	-9	i	0
CCCC[C@@H]1CCCO[C@@](C(=O)NCc2ccc(C)o2)(C(F)(F)F)C1	-2	i	/	2	/	/
CS(=O)(=O)Nc1ccc(C2=NN(S(C)(=O)=O)C(c3ccc4nccnc4c3)C2)cc1 (stereo not given)	-8	i	6	-5	/	/
Oc1ccccc1N=Cc1c(O)ccc2ccccc12	-26	+	/	1	i	0
COc1ccccc1NC(=O)Nc1c(C)n(C)n(-c2ccccc2)c1=O	0	i	5	-1	i	0
CC1=C(C(=O)Nc2ccccc2Cl)C(c2ccc(N(C)C)cc2)NC(=O)N1 (stereo not given)	-1	+	-108	-4	i	0
Cc1ccc(CNC(=O)COC(=O)c2nc(-c3ccccc3)oc2C)cc1	-6	i	-5	/	i	0
O=C(O)CC(CN1C(=O)c2ccccc2C1=O)c1ccccc1 (stereo not given)	2	i	6	20	/	/
COc1ccccc1CNC(=O)C1CCCN(S(=O)(=O)c2ccc3c(c2)C(C)(C)C(=O)N3C)C1 (stereo not given)	1	i	-15	3	i	0
CCCCNC1=CC(=O)C(NCCCC)=CC1=O	-1	i	/	/	/	/
O=C(Nc1nc(-c2ccc(Cl)cc2)cs1)C1=COCCO1	-7	i	9	3	i	0
